Measurements as given in ChEMBL document CHEMBL6127097, “Structure-Guided Discovery of cis-Hexahydro-pyrido-oxazinones as Reversible, Drug-like Monoacylglycerol Lipase Inhibitors” (J Med Chem, 2024).
The source made the active and inactive calls. The rule behind the calls is not given here.

Columns and labels:
[1] = Chemical stability at pH 8 incubated for 2 hrs; assay type: physicochemical; settings: buffer, pH 8, 2 h
Outline: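 Compound was held in aqueous buffer at the stated pH for 2 h at 37 °C.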

Monoglyceride lipase [2] = target: T1, Monoglyceride lipase (Rattus norvegicus, UniProt Q8R431); test: Binding affinity to rat MAGL assessed as equilibrium dissociation constant by SPR analysis
T1 sequence (Q8R431 whole entry): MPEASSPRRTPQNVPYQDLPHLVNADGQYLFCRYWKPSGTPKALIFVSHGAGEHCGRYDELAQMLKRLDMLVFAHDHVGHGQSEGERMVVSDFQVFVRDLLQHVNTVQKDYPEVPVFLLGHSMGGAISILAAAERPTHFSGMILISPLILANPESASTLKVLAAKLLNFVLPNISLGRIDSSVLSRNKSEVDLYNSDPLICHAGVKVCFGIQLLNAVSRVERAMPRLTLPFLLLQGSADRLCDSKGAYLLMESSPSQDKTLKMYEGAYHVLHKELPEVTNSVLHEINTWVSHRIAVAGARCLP
Outline: (§1)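 Human or rat MAGL was immobilized by amine coupling without ethanolamine quenching. Runs were done at 18 °C in 10 mM HEPES, 150 mM NaCl, 0.05% P20, 50 µM EDTA, pH 7.4, with 1% DMSO. Single-cycle kinetics used five concentrations, top 1 µM in 2-fold steps, at 30 µL/min, giving kon, koff and Kd.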

[3] = Clearance in mouse microsomes; assay type: ADME, Microsome
[4] = Plasma protein binding in rat assessed as fraction unbound by equilibrium dialysis based LC-MS/MS method; assay type: ADME, cell-free
[5] = Volume of distribution at steady state in Wistar rat at 1 mg/kg, iv measured upto 24 hrs by LC-MS/MS analysis; assay type: ADME, organism-based; settings: in vivo, read-out: Vdss
Outline: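 Male Wistar rats (N = 3) received a single 1 mg/kg i.v. dose as a solution in NMP/0.9% NaCl (30:70, 2 mL/kg). Blood was drawn at 0.083, 0.25, 0.5, 1, 2, 4, 7 and 24 h onto K2EDTA, and plasma was separated by centrifugation at 3000g for 15 min at 4 °C. Concentrations were measured by LC-MS/MS, and Vss was derived by noncompartmental analysis.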

[6] = AUClast in Wistar rat at 5 mg/kg, po measured upto 24 hrs by LC-MS/MS analysis; assay type: ADME, organism-based; settings: in vivo
Outline: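 Male Wistar rats (N = 3 per group) received a single dose. The i.v. dose was 1 mg/kg in NMP/0.9% NaCl 30:70. The p.o. dose was 5 mg/kg in NMP/HPMC/diisooctyl sulfosuccinate 10:90. Blood was taken into K2EDTA from 0.083 (i.v.) or 0.25 h to 24 h. Plasma was assayed by LC-MS/MS and analysed non-compartmentally.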

[7] = Oral bioavailability in Wistar rat at 5 mg/kg measured upto 24 hrs by LC-MS/MS analysis; assay type: ADME, organism-based; settings: in vivo
Outline: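 Male Wistar rats, single dose. i.v. in NMP/0.9% NaCl 30:70; p.o. and i.p. in NMP/HPMC/diisooctyl sulfosuccinate 10:90; 3 per i.v./p.o. group, 6 i.p. K2EDTA plasma sampled 0.083–7 h, plus 24 h for i.v./p.o.; brain and CSF at 1, 2, 7 h (i.p. only). LC-MS/MS, noncompartmental analysis.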

CYP2D6 = CYP2D6 (Homo sapiens, UniProt P10635); test: Inhibition of CYP2D6 (unknown origin) at 10 uM relative to control; assay type: ADME
[8] = Average drug concentration in mouse plasma at 30 mg/kg, ip measured after 4 hrs; assay type: ADME, organism-based; settings: in vivo
Outline: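 Mice received 3, 10 or 30 mg/kg i.p. The compound was dissolved in DMSO/Tween 80 (1:1) and diluted with 8 parts saline (NaCl/DMSO/TW80 80/10/10). Plasma was taken 4 h after injection and average concentrations reported.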

[9] = Drug concentration in mouse CSF at 10 mg/kg, ip measured after 4 hrs; assay type: ADME, organism-based, Cerebrospinal fluid; settings: read-out: Ct
[10] = Average drug concentration in mouse plasma at 30 mg/kg, ip measured after 8 hrs; assay type: ADME, organism-based; settings: in vivo
Outline: (§2)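 In a time course, mice were injected i.p. with 30 mg/kg in NaCl/DMSO/Tween 80 (80/10/10). Average plasma levels were determined at the stated time points over 24 h.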

[11] = Average drug concentration in mouse plasma at 30 mg/kg, ip measured after 16 hrs; assay type: ADME, organism-based; settings: in vivo; outline: as §2
Monoglyceride lipase [12] = target: T1, Monoglyceride lipase; test: Inhibition of rat MAGL using native substrate by Rapidfire MS assay
[13] = target: T2, Monoglyceride lipase (Rattus norvegicus) (UniProt Q8R431); test: Binding affinity to rat MAGL assessed as association rate constant by SPR analysis; outline: as §1
T2 sequence (whole entry): T1 sequence (Q8R431 whole entry)

LLC-PK1 [14] = test: Substrate activity at human P-gp expressed in LLC-PK1 cells assessed as efflux ratio incubated for 3 hrs; assay type: cell-based
Outline: (§3)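 LLC-PK1 porcine kidney cells transfected with human or mouse P-gp, grown as polarized monolayers on filter plates. Compound is dosed apically or basolaterally and transport followed 3 h at 37 °C. Efflux ratio comes from unidirectional Papp; 1 µM zosuquidar defines permeability without P-gp.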

LLC-PK1 [15] = test: Substrate activity at mouse P-gp expressed in LLC-PK1 cells assessed as efflux ratio incubated for 3 hrs; assay type: cell-based; outline: as §3
Mus musculus [16] = test: Downregulation of brain AA level in ip dosed mouse measured after 4 hrs; assay type: functional, organism-based; settings: dose 3-30 mg/kg
Outline: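 Mice received 3, 10 or 30 mg/kg i.p. in NaCl/DMSO/Tween 80 (80/10/10) and were sacrificed after 4 h. Arachidonic acid in brain extracts was measured by LC/MS.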

[17] = target: T3, Monoglyceride lipase (Mus musculus) (UniProt O35678); test: In vivo receptor occupancy at MAGL receptor in mouse at 30 mg/kg, ip measured after 8 hrs; assay type: functional, organism-based
T3 sequence (whole entry): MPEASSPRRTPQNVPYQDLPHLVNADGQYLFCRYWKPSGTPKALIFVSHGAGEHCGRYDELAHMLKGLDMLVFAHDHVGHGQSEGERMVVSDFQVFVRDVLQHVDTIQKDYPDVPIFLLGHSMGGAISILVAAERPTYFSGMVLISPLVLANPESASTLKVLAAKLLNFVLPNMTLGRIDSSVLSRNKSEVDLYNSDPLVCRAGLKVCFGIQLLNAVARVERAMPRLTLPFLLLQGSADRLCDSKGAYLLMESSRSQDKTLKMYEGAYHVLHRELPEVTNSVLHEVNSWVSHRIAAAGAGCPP
Outline: (§4)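 Mice dosed 30 mg/kg i.p. in NaCl/DMSO/TW80 (80/10/10). Brain proteome was prepared at set time points over 24 h and MAGL occupancy read by activity-based protein profiling.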

[18] = target: T3, Monoglyceride lipase (Mus musculus); test: In vivo receptor occupancy at MAGL receptor in mouse at 30 mg/kg, ip measured after 24 hrs; assay type: functional, organism-based; outline: as §4
Mus musculus [19] = test: Antiinflammatory activity in LPS-induced CD-1 mouse neuroinflammation model assessed as decrease in brain LCN2 mRNA expression at 30 mg/kg, ip measured after 6 hrs by qRT-PCR analysis; assay type: functional, organism-based
Outline: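 CD-1 mice received NaCl + vehicle, LPS (5 mg/kg) + vehicle, or LPS + inhibitor at 30 mg/kg i.p. The vehicle was NaCl/DMSO/Tween 80, 80/10/10. Mice were killed 6 h after compound dosing. LCN2 and IL1b mRNA in cortical brain lysates were quantified by droplet digital qRT-PCR.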

CYP2D6, sequence (P10635 whole entry): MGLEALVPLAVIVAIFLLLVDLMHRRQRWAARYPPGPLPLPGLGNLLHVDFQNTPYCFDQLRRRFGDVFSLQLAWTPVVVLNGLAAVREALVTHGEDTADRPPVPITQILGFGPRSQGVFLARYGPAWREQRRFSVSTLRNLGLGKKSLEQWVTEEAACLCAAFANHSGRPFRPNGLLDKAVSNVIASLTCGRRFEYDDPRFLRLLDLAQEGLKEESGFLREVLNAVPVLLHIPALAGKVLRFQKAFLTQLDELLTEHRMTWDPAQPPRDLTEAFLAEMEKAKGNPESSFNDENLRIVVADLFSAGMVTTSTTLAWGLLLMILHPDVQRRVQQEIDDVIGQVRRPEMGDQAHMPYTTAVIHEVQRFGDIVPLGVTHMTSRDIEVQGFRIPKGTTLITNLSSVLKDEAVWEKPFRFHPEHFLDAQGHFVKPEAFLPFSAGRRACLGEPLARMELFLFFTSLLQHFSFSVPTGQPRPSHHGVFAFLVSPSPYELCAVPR

Row | Structure (SMILES) | Stability [1] | Kd (Monoglyceride lipase [2]) [nM] | microsomal CLint [3] [µL/min/mg] | fraction unbound [4] | Vd [5] [L/kg] | AUC(0-t) at 24 h [6] [ng·h/mL] | bioavailability [7] [%] | inhibition at 10 µM (CYP2D6) [%] | Cave [8] [nM] | concentration at 4 h [9] [nM] | Cave [10] [nM] | Cave [11] [nM] | IC50 (Monoglyceride lipase [12]) [nM] | K [13] | Ratio (LLC-PK1 [14]) | Ratio (LLC-PK1 [15]) | Activity (Mus musculus [16]) | Activity [17] [%] | Activity [18] [%] | Activity (Mus musculus [19])
1 | O=C1CO[C@H]2CCN(C(=O)N3CCC(Cc4ccc(C(F)(F)F)cc4)CC3)C[C@H]2N1 [listing 1 of 2 here] | Stable | 64 | < 10 | 0.032 | 1.3 | 19100 | 115 | -12 | 27765 | 123 | 21089 | 2955 | 71 |  |  |  |  |  |  | 
2 | O=C1CO[C@H]2CCN(C(=O)N3CCC(Cc4ccc(C(F)(F)F)cc4)CC3)C[C@H]2N1 [listing 2 of 2 here] |  |  |  |  |  |  |  |  |  |  |  |  |  | 2.6 10^5/M/s | 2.4 | 4 | Dose-Dependent Effect | 92 | 5 | Active
